Activity calls are given as the source filed them. The rule behind the calls is not given here.
What was measured:
[1] = tested on: 3T3-L1; experiment: Upregulation of SIRT1 mRNA expression in mouse 3T3L1 cells at 10 uM after 3 days by qRT-PCR method; type: functional, cell-based
[2] = tested on: 3T3-L1; experiment: Upregulation of SIRT1 protein expression in mouse 3T3L1 cells at 10 uM after 3 days by Western blotting method; type: functional, cell-based
Summary of the method: (§1)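 3T3-L1 lysates were made in NP-40/deoxycholate/SDS buffer with protease and phosphatase inhibitors, then transferred to membranes. Membranes were blocked 2 h in 5% skim milk/TBST and probed with antibodies to phospho-Thr172 and total AMPKα, phospho-Ser79 and total ACC, SIRT1, PPARγ, SREBP-1c and FABP4. Detection was by ECL, with densitometry normalized to α-tubulin. Mean ± SD of 3 independent experiments.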

[3] = tested on: 3T3-L1; experiment: Downregulation of FABP4 mRNA expression in mouse 3T3L1 cells at 10 uM after 3 days by RT-qPCR method; type: functional, cell-based
Summary of the method: (§2)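 Compounds were added to 3T3-L1 cells during cocktail-induced differentiation. Total RNA was extracted with RNAiso plus, and 1 µg was reverse-transcribed before real-time qPCR. Mouse primers were used for AMPK, ACC, SREBP-1c and FABP4. Mean ± SD of 3 independent experiments versus vehicle.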

[4] = tested on: 3T3-L1; experiment: Downregulation of PPARgamma mRNA expression in mouse 3T3L1 cells at 10 uM after 3 days by RT-qPCR method; type: functional, cell-based
[5] = Cytotoxicity against HEK293T cells after 24 hrs by MTT assay; type: cell-based, HEK-293T; details: human
Summary of the method: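 HEK293T seeded 5000/well, grown overnight, then exposed to a range of compound concentrations for 24 h with 0.5% DMSO vehicle. MTT (0.05 mg/well) added for 4 h, formazan dissolved in DMSO, absorbance read at 492 nm after 20 min shaking. Percentage computed as (A experiment − A blank)/(A control − A blank).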

[6] = species: Mus musculus; experiment: Induction of AMPKalpha phosphorylation in mouse 3T3L1 cells at 10 uM after 3 days by Western blotting method relative to control; type: cell-based; summary of the method: as §1
[7] = tested on: 3T3-L1; experiment: Inhibition of triglyceride accumulation in mouse 3T3L1 cells after 3 days; type: functional, cell-based; details: in the assay text read “after 6 days” for “after 3 days”
Summary of the method: (§3)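 3T3-L1 preadipocytes differentiated from 2 days post-confluence: 3 days in DMEM/10% FBS with insulin, dexamethasone, 0.5 mM IBMX and biotin, then 3 days with insulin only. Compounds in DMSO (0.1% DMSO vehicle) given on days 0 and 3. Berberine as positive control. Cells washed in ice-cold PBS and lysed; triglyceride measured with a commercial kit. Reported as TG relative to […] cells, mean ± SD of three independent experiments.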

[8] = tested on: 3T3-L1; experiment: Effect on ACC mRNA expression in mouse 3T3L1 cells at 10 uM after 3 days by qRT-PCR method; type: functional, cell-based; summary of the method: as §2
[9] = tested on: 3T3-L1; experiment: Effect on AMPKalpha mRNA expression in mouse 3T3L1 cells at 10 uM after 3 days by qRT-PCR method; type: functional, cell-based; summary of the method: as §2
[10] = species: Mus musculus; experiment: Induction of AMPKalpha phosphorylation in mouse 3T3L1 cells assessed as increase in ACC phosphorylation at 10 uM after 3 days by Western blotting method relative to control; type: cell-based; summary of the method: as §1
[11] = tested on: 3T3-L1; experiment: Inhibition of triglyceride accumulation in mouse 3T3L1 cells at 10 uM after 3 days relative to control; type: functional; details: 3T3-L1, 72 h; summary of the method: as §3
[12] = tested on: 3T3-L1; experiment: Inhibition of triglyceride accumulation in mouse 3T3L1 cells at 1 to 10 uM after 6 days by ORO staining-based microscopic method; type: functional, cell-based
Summary of the method: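 Differentiating 3T3-L1 cells received compounds in DMSO with the differentiation cocktail over 6 days, with 0.1% DMSO vehicle and berberine control. On day 6, cells fixed 1 h in 10% formaldehyde/PBS at room temperature and stained 30 min with fresh Oil Red O. After water washes, they were imaged at 10× magnification under constant light settings. Undifferentiated cells served as reference.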

[13] = tested on: 3T3-L1; experiment: Downregulation of SREBP-1c mRNA expression in mouse 3T3L1 cells at 10 uM after 3 days by RT-qPCR method; type: functional, cell-based; summary of the method: as §2
[14] = tested on: 3T3-L1; experiment: Downregulation of FABP4 protein expression in mouse 3T3L1 cells at 10 uM after 3 days by Western blotting method; type: functional, cell-based; summary of the method: as §1
[15] = tested on: 3T3-L1; experiment: Downregulation of SREBP-1c protein expression in mouse 3T3L1 cells at 10 uM after 3 days by Western blotting method; type: functional, cell-based; summary of the method: as §1
[16] = tested on: 3T3-L1; experiment: Downregulation of PPARgamma protein expression in mouse 3T3L1 cells at 10 uM after 3 days by Western blotting method; type: functional, cell-based; summary of the method: as §1

Compound: O=c1cc(O)cc(/C=C/C2CCCCC2)[nH]1
- Activity [1]: Active
- Activity [2]: Active
- Activity [3]: Active
- Activity [4]: Active
- CC50 at 24 h [5]: 13.8 µM
- fold change (FC) [6]: 3.45
- inhibition [7]: Dose-dependent effect
- Activity [8]: inactive
- Activity [9]: inactive
- fold change (FC) [10]: 2.98
- inhibition at 10 µM [11]: 78.4%
- inhibition [12]: Active
- Activity [13]: Active

Compound: O=c1cc(O)cc(/C=C/c2cccs2)[nH]1
- inhibition [7]: Dose-dependent effect

Compound: Oc1ccc(/C=C/c2cc(O)cc(O)c2)cc1 [RESVERATROL]
- CC50 at 24 h [5]: 22.8 µM
- inhibition [12]: Active

Compound: O=c1cc(O)cc(/C=C/c2ccco2)[nH]1
- inhibition [7]: Dose-dependent effect

Compound: O=c1cc(O)cc(/C=C/c2ccccc2)[nH]1
- inhibition [7]: Dose-dependent effect

Compound: O=c1cc(O)cc(/C=C/c2ccccc2Cl)[nH]1
- inhibition [7]: Dose-dependent effect

Compound: COc1ccc2cc3[n+](cc2c1OC)CCc1cc2c(cc1-3)OCO2
- inhibition [12]: Active

Compound: Cc1ccc(/C=C/c2cc(O)cc(=O)[nH]2)o1
- Activity [14]: Active
- Activity [1]: Active
- Activity [2]: Active
- Activity [15]: Active
- Activity [3]: Active
- Activity [4]: Active
- CC50 at 24 h [5]: > 1000 µM
- fold change (FC) [6]: 3.1
- inhibition [7]: Dose-dependent effect
- Activity [16]: Active
- Activity [8]: inactive
- Activity [9]: inactive
- fold change (FC) [10]: 4.12
- inhibition [12]: Active
- Activity [13]: Active

— ChEMBL document CHEMBL4251571, “Design, syntheses and lipid accumulation inhibitory activities of novel resveratrol mimics” (Eur J Med Chem, 2018)
